Laboratory results: ChEMBL document CHEMBL1145016, “Synthesis and antitumor activity of conjugates of muramyldipeptide or normuramyldipeptide with hydroxyacridine/acridone derivatives” (J Med Chem, 2003)
Calls of active or inactive are those of the source. No cut-off for these calls is given here.

How the values were obtained:
NCI-H460 [1] = assay: Tested for cytotoxicity of compound against NCI-H460 (lung)cell line; IA means inactive.; format: functional, cell-based; conditions: Homo sapiens
MCF7 [2] = assay: Tested for cytotoxicity of compound against MCF-7 (breast) cell line; IA means inactive.; format: functional, cell-based; conditions: Homo sapiens
SF-268 [3] = assay: Tested for cytotoxicity of compound against SF-268 (CNS) cell line; IA means inactive.; format: functional, cell-based; conditions: Homo sapiens
[4] = Tested for cytotoxicity (lethal concentration) of compound, activity expressed as MID log LC50; format: functional
Method in brief: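 MID is the calculated mean of LC50 concentrations (M) across the cell line panel, where LC50 is the half-lethal concentration. It is reported as a log value.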

NCI-H460 [5] = assay: Tested for cytotoxicity of compound against NCI-H460 (lung)cell line; Compound was active.; format: functional, cell-based; conditions: Homo sapiens
SF-268 [6] = assay: Tested for cytotoxicity of compound against SF-268 (CNS) cell line; Compound was active.; format: functional, cell-based; conditions: Homo sapiens
MCF7 [7] = assay: Tested for cytotoxicity of compound against MCF-7 (breast) cell line; Compound was active.; format: functional, cell-based; conditions: Homo sapiens

SMILES	IA (NCI-H460 [1])	IA (MCF7 [2])	IA (SF-268 [3])	MID log LC50 [4]	Cytotoxicity (NCI-H460 [5])	Cytotoxicity (SF-268 [6])	Cytotoxicity (MCF7 [7])
CC(=O)N[C@@H]1[C@H](OCc2ccccc2)OC(CO)C(O)[C@H]1OC(C)C(=O)N[C@H](C)C(=O)N[C@H](CCC(=O)OCCCNC(=O)c1cccc2cc3ccccc3nc12)C(N)=O (some centres undefined)	inactive	inactive	inactive				
CC(=O)N[C@@H]1[C@H](OCc2ccccc2)OC(CO)C(O)[C@H]1OCC(=O)N[C@H](C)C(=O)N[C@H](CCC(=O)OCCCNC(=O)c1cccc2c(=O)c3ccccc3[nH]c12)C(N)=O (some centres undefined)				4.04 M	Active	Active	Active
CC(=O)N[C@@H]1[C@H](OCc2ccccc2)OC(CO)C(O)[C@H]1OCC(=O)N[C@H](C)C(=O)N[C@H](CCC(=O)OCCNC(=O)c1cccc2cc3ccccc3nc12)C(N)=O (some centres undefined)	inactive	inactive	inactive				
O=[N+]([O-])c1cccc2nc3ccccc3c(NCCO)c12				5.9 M			
CC(=O)N[C@@H]1[C@H](OCc2ccccc2)OC(CO)C(O)[C@H]1OC(C)C(=O)N[C@H](C)C(=O)N[C@H](CCC(=O)OCCNC(=O)c1cccc2cc3ccccc3nc12)C(N)=O (some centres undefined)	inactive	inactive	inactive				
